Measured values from ChEMBL document CHEMBL1125014, “Synthesis and structure-activity relationships of new 9-N-alkyl derivatives of 9(S)-erythromycylamine” (1990).
Values after ≈ are worked out from the molar mass of the structure shown.

Experiments:
Format in all cases: functional
Streptococcus pneumoniae [1] = test: MIC value was measured against streptococcus pneumoniae park1
In short: (§1)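 Susceptibility determined by standard agar-dilution method against a panel of bacterial strains.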

Staphylococcus aureus [2] = test: MIC value measured against staphylococcus aureus X1
Streptococcus pneumoniae [3] = test: Effective dose against mice infected with streptococcus pneumoniae after peroral administration (in vivo); conditions: in Mus musculus, po
Enterococcus faecalis = test: MIC value was measured against streptococcus faecalis X66; in short: as §1
Streptococcus pyogenes [4] = test: MIC value measured against streptococcus pyogenes C203
[5] = test system: Staphylococcus epidermidis; test: microbe, parasite or virus in culture
Staphylococcus aureus [6] = test: Effective dose against mice infected with Staphylococcus aureus after peroral administration (in vivo); conditions: in Mus musculus, po
Streptococcus pyogenes [7] = test: Effective dose against mice infected with streptococcus pyogenes after peroral administration (in vivo); conditions: in Mus musculus, po
Haemophilus influenzae [8] = test: MIC value was measured against haemophilus influenzae CL
Streptococcus pneumoniae [9] = test: MIC value measured against streptococcus pneumoniae Park1
Haemophilus influenzae [10] = test: MIC value was measured against haemophilus influenzae.; in short: as §1

Compound | MIC (Streptococcus pneumoniae [1]) [µg/mL] | MIC (Staphylococcus aureus [2]) [µg/mL] | ED50 (Streptococcus pneumoniae [3]) [mg/kg] | MIC (Enterococcus faecalis) [µg/mL] | MIC (Streptococcus pyogenes [4]) [µg/mL] | MIC [5] [µg/mL] | ED50 (Staphylococcus aureus [6]) [mg/kg] | ED50 (Streptococcus pyogenes [7]) [mg/kg] | MIC (Haemophilus influenzae [8]) [µg/mL] | MIC (Streptococcus pneumoniae [9]) [µg/mL] | MIC (Haemophilus influenzae [10]) [µg/mL]
CC[C@H]1OC(=O)[C@H](C)[C@@H](OC2CC(C)(OC)C(O)C(C)O2)[C@H](C)[C@@H](OC2OC(C)CC(N(C)C)C2O)[C@](C)(O)C[C@@H](C)[C@H](NCCCc2ccccc2)[C@H](C)[C@@H](O)[C@]1(C)O (some centres undefined) | 0.015 (≈ 0.0176 µM) | 1 (≈ 1.17 µM) | 17 | 0.06 (≈ 0.0703 µM) | 0.015 (≈ 0.0176 µM) | 0.5 (≈ 0.586 µM) | 37 | 14 | 2 (≈ 2.34 µM) | – | –
CC[C@H]1OC(=O)[C@H](C)[C@@H](OC2CC(C)(OC)C(O)C(C)O2)[C@H](C)[C@@H](OC2OC(C)CC(N(C)C)C2O)[C@](C)(O)C[C@@H](C)[C@H]2[C@H](C)[C@@H](OCN2C2CCCC2)[C@]1(C)O (some centres undefined) | 0.06 (≈ 0.0736 µM) | 1 (≈ 1.23 µM) | 9 | 0.5 (≈ 0.613 µM) | 0.12 (≈ 0.147 µM) | 1 (≈ 1.23 µM) | > 50 | 10 | 4 (≈ 4.91 µM) | – | –
CCCCCCCCN[C@@H]1[C@H](C)[C@@H](O)[C@](C)(O)[C@@H](CC)OC(=O)[C@H](C)[C@@H](OC2CC(C)(OC)C(O)C(C)O2)[C@H](C)[C@@H](OC2OC(C)CC(N(C)C)C2O)[C@](C)(O)C[C@H]1C (some centres undefined) | – | 0.5 (≈ 0.59 µM) | 46 | – | 0.015 (≈ 0.0177 µM) | 0.25 (≈ 0.295 µM) | > 50 | 23 | 1 (≈ 1.18 µM) | 0.015 (≈ 0.0177 µM) | 1 (≈ 1.18 µM)
CCN[C@@H]1[C@H](C)[C@@H](O)[C@](C)(O)[C@@H](CC)OC(=O)[C@H](C)[C@@H](OC2CC(C)(OC)C(O)C(C)O2)[C@H](C)[C@@H](OC2OC(C)CC(N(C)C)C2O)[C@](C)(O)C[C@H]1C (some centres undefined) | – | 1 (≈ 1.31 µM) | 13 | – | 0.12 (≈ 0.157 µM) | 1 (≈ 1.31 µM) | 23 | 13 | 1 (≈ 1.31 µM) | 0.03 (≈ 0.0393 µM) | 1 (≈ 1.31 µM)
CC[C@H]1OC(=O)[C@H](C)[C@@H](OC2CC(C)(OC)C(O)C(C)O2)[C@H](C)[C@@H](OC2OC(C)CC(N(C)C)C2O)[C@](C)(O)C[C@@H](C)[C@H](NC(C)CCCN(CC)CC)[C@H](C)[C@@H](O)[C@]1(C)O (some centres undefined) | – | 2 (≈ 2.28 µM) | 18 | – | 0.5 (≈ 0.571 µM) | 2 (≈ 2.28 µM) | 41 | 31 | 8 (≈ 9.13 µM) | 0.5 (≈ 0.571 µM) | 8 (≈ 9.13 µM)
CC[C@H]1OC(=O)[C@H](C)[C@@H](OC2CC(C)(OC)C(O)C(C)O2)[C@H](C)[C@@H](OC2OC(C)CC(N(C)C)C2O)[C@](C)(O)C[C@@H](C)[C@H](NCCC2=C(C)CCCC2(C)C)[C@H](C)[C@@H](O)[C@]1(C)O (some centres undefined) | – | 1 (≈ 1.13 µM) | > 50 | 0.12 (≈ 0.136 µM) | 0.5 (≈ 0.565 µM) | 1 (≈ 1.13 µM) | > 50 | > 50 | 4 (≈ 4.52 µM) | – | –
CC[C@H]1OC(=O)[C@H](C)[C@@H](OC2CC(C)(OC)C(O)C(C)O2)[C@H](C)[C@@H](OC2OC(C)CC(N(C)C)C2O)[C@](C)(O)C[C@@H](C)[C@H]2[C@H](C)[C@@H](OCN2Cc2ccccc2)[C@]1(C)O (some centres undefined) | 0.06 (≈ 0.0717 µM) | 1 (≈ 1.19 µM) | 15 | 0.5 (≈ 0.597 µM) | 0.12 (≈ 0.143 µM) | 0.5 (≈ 0.597 µM) | > 50 | 16 | 4 (≈ 4.78 µM) | – | –
CC[C@H]1OC(=O)[C@H](C)[C@@H](OC2CC(C)(OC)C(O)C(C)O2)[C@H](C)[C@@H](OC2OC(C)CC(N(C)C)C2O)[C@](C)(O)C[C@@H](C)[C@H](NC2CCCC2)[C@H](C)[C@@H](O)[C@]1(C)O (some centres undefined) | – | 1 (≈ 1.25 µM) | 4 | – | 0.06 (≈ 0.0747 µM) | 0.5 (≈ 0.623 µM) | 46 | 4 | 2 (≈ 2.49 µM) | 0.06 (≈ 0.0747 µM) | 2 (≈ 2.49 µM)
CCCCCCN[C@@H]1[C@H](C)[C@@H](O)[C@](C)(O)[C@@H](CC)OC(=O)[C@H](C)[C@@H](OC2CC(C)(OC)C(O)C(C)O2)[C@H](C)[C@@H](OC2OC(C)CC(N(C)C)C2O)[C@](C)(O)C[C@H]1C (some centres undefined) | – | 1 (≈ 1.22 µM) | 14 | – | 0.12 (≈ 0.146 µM) | 0.25 (≈ 0.305 µM) | 39 | 18 | 4 (≈ 4.88 µM) | 0.008 (≈ 0.00977 µM) | 4 (≈ 4.88 µM)
CC[C@H]1OC(=O)[C@H](C)[C@@H](OC2CC(C)(OC)C(O)C(C)O2)[C@H](C)[C@@H](OC2OC(C)CC(N(C)C)C2O)[C@](C)(O)C[C@@H](C)[C@H](NC(C)C)[C@H](C)[C@@H](O)[C@]1(C)O (some centres undefined) | – | 1 (≈ 1.29 µM) | 13 | – | 0.25 (≈ 0.322 µM) | 0.5 (≈ 0.643 µM) | 32 | 13 | 2 (≈ 2.57 µM) | 0.12 (≈ 0.154 µM) | 2 (≈ 2.57 µM)
CC[C@H]1OC(=O)[C@H](C)[C@@H](OC2CC(C)(OC)C(O)C(C)O2)[C@H](C)[C@@H](OC2OC(C)CC(N(C)C)C2O)[C@](C)(O)C[C@@H](C)[C@H](NCC#Cc2ccccc2)[C@H](C)[C@@H](O)[C@]1(C)O (some centres undefined) | 0.008 (≈ 0.00942 µM) | 1 (≈ 1.18 µM) | 34 | 0.25 (≈ 0.294 µM) | 0.008 (≈ 0.00942 µM) | 0.5 (≈ 0.589 µM) | > 50 | 27 | 4 (≈ 4.71 µM) | – | –
CC[C@H]1OC(=O)[C@H](C)[C@@H](OC2CC(C)(OC)C(O)C(C)O2)[C@H](C)[C@@H](OC2OC(C)CC(N(C)C)C2O)[C@](C)(O)C[C@@H](C)[C@H]2[C@H](C)[C@@H](OCN2C(C)C)[C@]1(C)O (some centres undefined) | 0.06 (≈ 0.076 µM) | 1 (≈ 1.27 µM) | 6 | 0.25 (≈ 0.317 µM) | 0.12 (≈ 0.152 µM) | 0.5 (≈ 0.634 µM) | 9 | 7 | 4 (≈ 5.07 µM) | – | –
CC[C@H]1OC(=O)[C@H](C)[C@@H](OC2CC(C)(OC)C(O)C(C)O2)[C@H](C)[C@@H](OC2OC(C)CC(N(C)C)C2O)[C@](C)(O)C[C@@H](C)[C@H](NCCCCCO)[C@H](C)[C@@H](O)[C@]1(C)O (some centres undefined) | – | 0.5 (≈ 0.609 µM) | > 50 | – | 0.008 (≈ 0.00974 µM) | 0.5 (≈ 0.609 µM) | > 50 | 43 | 2 (≈ 2.44 µM) | 0.008 (≈ 0.00974 µM) | 2 (≈ 2.44 µM)
CC[C@H]1OC(=O)[C@H](C)[C@@H](OC2CC(C)(OC)C(O)C(C)O2)[C@H](C)[C@@H](OC2OC(C)CC(N(C)C)C2O)[C@](C)(O)C[C@@H](C)[C@H](NCc2ccccc2)[C@H](C)[C@@H](O)[C@]1(C)O (some centres undefined) | 0.015 (≈ 0.0182 µM) | 0.5 (≈ 0.606 µM) | 11 | 0.25 (≈ 0.303 µM) | 0.06 (≈ 0.0727 µM) | 0.5 (≈ 0.606 µM) | > 50 | 9 | 2 (≈ 2.42 µM) | – | –
CCCCCN[C@@H]1[C@H](C)[C@@H](O)[C@](C)(O)[C@@H](CC)OC(=O)[C@H](C)[C@@H](OC2CC(C)(OC)C(O)C(C)O2)[C@H](C)[C@@H](OC2OC(C)CC(N(C)C)C2O)[C@](C)(O)C[C@H]1C (some centres undefined) | – | 0.5 (≈ 0.621 µM) | 14 | – | 0.06 (≈ 0.0745 µM) | 0.5 (≈ 0.621 µM) | 25 | 9 | 1 (≈ 1.24 µM) | 0.015 (≈ 0.0186 µM) | 1 (≈ 1.24 µM)
CCCCN[C@@H]1[C@H](C)[C@@H](O)[C@](C)(O)[C@@H](CC)OC(=O)[C@H](C)[C@@H](OC2CC(C)(OC)C(O)C(C)O2)[C@H](C)[C@@H](OC2OC(C)CC(N(C)C)C2O)[C@](C)(O)C[C@H]1C (some centres undefined) | – | 0.25 (≈ 0.316 µM) | 13 | – | 0.06 (≈ 0.0758 µM) | 0.25 (≈ 0.316 µM) | 15 | 13 | 1 (≈ 1.26 µM) | 0.015 (≈ 0.019 µM) | 1 (≈ 1.26 µM)
CC[C@H]1OC(=O)[C@H](C)[C@@H](OC2CC(C)(OC)C(O)C(C)O2)[C@H](C)[C@@H](OC2OC(C)CC(N(C)C)C2O)[C@](C)(O)C[C@@H](C)[C@H]2[C@H](C)[C@@H](OCN2C(C)CCCN(CC)CC)[C@]1(C)O (some centres undefined) | 0.5 (≈ 0.563 µM) | 8 (≈ 9.01 µM) | – | 2 (≈ 2.25 µM) | 0.5 (≈ 0.563 µM) | 8 (≈ 9.01 µM) | – | – | 8 (≈ 9.01 µM) | – | –
